Reference: ChEMBL document CHEMBL1157229, “Phaeofurans and sorbicillin analogues from a fungicolous Phaeoacremonium species (NRRL 32148)” (2006)
The source made the active and inactive calls. No cut-off for these calls is given here.

Experiments:
Aspergillus flavus = test: Antifungal activity against Aspergillus flavus NRRL 6541 at 200 ug/disk after 48 hrs by standard disk diffusion assay; type: functional; conditions: for zone of inhibition at 200 µg/disc: NRRL 6541, 48 h, read-out: IZ
Procedure, shortened: (§1)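 Compounds applied at 200 µg per disk. Read-out was the zone diameter (mm) around the disk at 48 h. Zones were scored as clear, partial clearing, or reduced sporulation of the fungus.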

Fusarium verticillioides = test: Antifungal activity against Fusarium verticillioides NRRL 25457 at 200 ug/disk after 48 hrs by standard disk diffusion assay; type: functional, organism-based; procedure, shortened: as §1
Staphylococcus aureus = test: […] activity against Staphylococcus aureus ATCC 29213 at 200 ug/disk after 48 hrs by standard disk diffusion assay; type: functional, organism-based
Escherichia coli = test: […] activity against Escherichia coli ATCC 25922 at 200 ug/disk after 48 hrs by standard disk diffusion assay; type: functional, organism-based
Candida albicans = test: Antifungal activity against Candida albicans ATCC 14053 at 200 ug/disk after 48 hrs by standard disk diffusion assay; type: functional, organism-based

Compound	zone of inhibition at 200 µg/disc (Aspergillus flavus)	Activity (Fusarium verticillioides)	Activity (Aspergillus flavus)	Activity (Staphylococcus aureus)	Activity (Escherichia coli)	Activity (Candida albicans)
C/C=C/C=C/C(=O)c1cc(C=O)c(OC)cc1O	40 mm					
CCCC(O)[C@H]1OCC2=C1[C@@H](O)[C@H]1O[C@H]1[C@@H]2O (stereo partly drawn)		inactive	inactive	inactive	inactive	inactive
C/C=C/CCC(=O)c1cc(CO)c(OC)cc1O	18 mm					
O[C@@H]1c2cocc2[C@@H](O)[C@H]2O[C@H]21		inactive	inactive	inactive	inactive	inactive
C/C=C/C=C/C(=O)c1cc(C)c(OC)cc1O			inactive			
